Columns and labels:
[1] = system: Rattus norvegicus; assay: Adjuvant arthritic activity in rat uninjected leg on day 16 tested at 50 mg/kg perorally; type: functional; details: 384 h, route oral
Method in brief: (§1)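 Rats received oral doses daily from the day of adjuvant injection for 17 days, skipping days 4, 5, 11 and 12. Leg volumes were compared with those of an arthritic vehicle-control group. Significance was judged by Student's t test.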

[2] = system: Rattus norvegicus; assay: Adjuvant arthritic activity in rat injected leg on day 16 tested at 50 mg/kg perorally; type: functional; details: 384 h, route oral; method in brief: as §1
[3] = system: Rattus norvegicus; assay: Adjuvant arthritic activity in rat injected leg on day 3 tested at 50 mg/kg perorally; type: functional; details: 72 h, route oral; method in brief: as §1
[4] = system: Mus musculus; assay: Cutaneous oxazolone induced contact sensitivity in mouse and percent stimulation in right hind paw was determined at a dose 25 mg/kg perorally; details: route oral
[5] = system: Rattus norvegicus; assay: Adjuvant arthritic activity in rat uninjected leg on day 16 tested at 20 mg/kg perorally.; type: functional; details: 384 h, route oral; method in brief: as §1
[6] = system: Rattus norvegicus; assay: Adjuvant arthritic activity in rat injected leg on day 16 tested at 20 mg/kg perorally.; type: functional; details: 384 h, route oral; method in brief: as §1
[7] = system: Mus musculus; assay: Cutaneous oxazolone induced contact sensitivity in mouse and percent stimulation in right hind paw was determined at a dose 20 mg/kg perorally; details: route oral
[8] = system: Rattus norvegicus; assay: Adjuvant arthritic activity in rat injected leg on day 3 tested at 50 mg/kg perorally.; type: functional; details: 72 h, route oral; method in brief: as §1
[9] = system: Rattus norvegicus; assay: Adjuvant arthritic activity in rat uninjected leg on day 16 tested at 50 mg/kg perorally.; type: functional; details: 384 h, route oral; method in brief: as §1
[10] = system: Rattus norvegicus; assay: Adjuvant arthritic activity in rat injected leg on day 16 tested at 50 mg/kg perorally.; type: functional; details: 384 h, route oral; method in brief: as §1
[11] = system: Mus musculus; assay: Cutaneous oxazolone induced contact sensitivity in mouse and percent stimulation in right hind paw was determined at a dose 25 mg/kg perorally.; details: route oral

SMILES | inhibition in vivo at 50 mg/kg [1] | inhibition in vivo at 50 mg/kg [2] | inhibition in vivo at 50 mg/kg [3] | Stimulation [4] | inhibition in vivo at 20 mg/kg [5] | inhibition in vivo at 20 mg/kg [6] | Stimulation [7] | inhibition in vivo at 50 mg/kg [8] | inhibition in vivo at 50 mg/kg [9] | inhibition in vivo at 50 mg/kg [10] | Stimulation [11]
CSc1ccc(-c2nc3n(c2-c2ccncc2)CCS3)cc1 | 16% | 12% | 16% | 19% |  |  |  |  |  |  | 
C[C@]12C=CC(=O)C=C1CC[C@@H]1[C@@H]2[C@@H](O)C[C@@]2(C)[C@H]1CC[C@]2(O)C(=O)CO [PREDNISOLONE] |  |  | 28% |  | 54% | 42% | -12% |  |  |  | 
COc1ccc(-c2nc3n(c2-c2ccncc2)CCS3)cc1 | 21% | 20% | 15% | 59% |  |  |  |  |  |  | 
c1cc(-c2nc3n(c2-c2ccncc2)CCS3)ccn1 | -3% | 7% |  |  |  |  |  | -4% |  |  | 
CSc1ccc(-c2c(-c3ccncc3)nc3n2CCS3)cc1 |  | 8% | 7% | 19% |  |  |  |  | -18% |  | 
c1ccc([C@H]2CN3CCSC3=N2)cc1 [LEVAMISOLE] | 1% | -2% | 0% | 230% |  |  |  |  |  |  | 
Fc1ccc(-c2nc3n(c2-c2ccncc2)CCS3)cc1 |  |  | 27% |  |  |  |  |  | 44% | 38% | 69%
Fc1ccc(-c2c(-c3ccncc3)nc3n2CCS3)cc1 | -9% | 4% | -2% | 15% |  |  |  |  |  |  | 
COc1ccc(-c2nc3n(c2-c2ccc(OC)cc2)CCS3)cc1 |  |  |  |  |  |  |  | 25% | 29% | 36% | 194%
COc1ccc(-c2c(-c3ccncc3)nc3n2CCS3)cc1 |  | 1% | 0% | 42% |  |  |  |  | -37% |  | 

Reference: ChEMBL document CHEMBL1122599, “Antiinflammatory activity of 5,6-diaryl-2,3-dihydroimidazo[2,1-b]thiazoles. Isomeric 4-pyridyl and 4-substituted phenyl derivatives” (1984)
